Source: PubChem (several laboratories)
This is a sample that favours compounds with a hit; in the whole collection about 1.9% have one here.
APP 5UTR inh = APP translation inhibition | SH-SY5Y APP 5'UTR-luciferase reporter, luminescence | inhibition, % at 2 µM | actives 0.82% (n = 190,000);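 active = inhibition above a set limit, derived from the sample mean plus 3 SD, cut at about 45% in these data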
aSyn UTR inh = MLPCN primary screen, SNCA 5' untranslated region | alpha-synuclein 5'UTR reporter, inhibitor activity | inhibition, % (tested at 7.5 µM) | actives 0.82% (n = 300,000); in the data active = inhibition above about 60%;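 note: H4 neuroglioblastoma cells stably carrying SNCA 5'UTR luciferase fusion; 0% = DMSO wells and 100% = positive control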
697 NFkB inh = inhibitors of the PMA/ionomycin-induced NF-kB reporter in 697 B cells; inhibition, % at 4 µM; 697 B-cell NF-kB luciferase reporter, 16 h; actives 0.33% (n = 330,000); in the data active = inhibition above about 35%
Jurkat NFkB inh = lowers PMA/ionomycin-induced NF-kB signal in Jurkat cells; PMA/ionomycin-induced NF-kB luciferase reporter, luminescence; AID 435003; inhibition, % at 4 µM; actives 0.53% (n = 330,000); in the data active = inhibition above about 50%
Lipid droplet = modulators of hepatic lipid droplet formation | inhibition, % at 6.5 µM | actives 0.4% (n = 240,000) | AML12 mouse hepatocytes, oleate lipid droplets, BODIPY imaging;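 active = lipid droplet intensity inhibited by at least 50%, with more than 500 cells counted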
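Assay system: AML12 hepatocytes (mouse); Probe or stimulus: oleic acid at 100 µM to induce lipid droplet formation; Dosing: compound at 6.5 µM only; Schedule: compound with oleate, overnight; Detection: fluorescence imaging, 20x objective, two fields per well; Measure: % inhibition of lipid droplet signal.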
H9c2 TAG inh = inhibitors of triacylglycerol accumulation; H9c2 cells, Nile Red lipid (TAG) fluorescence; cells loaded with 200 µM oleic acid; inhibition, % at 12.5 µM; actives 0.66% (n = 230,000);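 active = pattern-corrected inhibition of lipid staining of at least 50% with the nuclear-stain viability signal not falling by more than 50%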;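 note: 0% = DMSO wells and 100% = triacsin C control wells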
Jurkat NFkB conf = lowers PMA/ionomycin-induced NF-kB signal in Jurkat cells; shares compounds with Jurkat NFkB inh; Jurkat NF-kB luciferase, 16 h; inhibition, % at 4 µM; actives 27% (n = 2,700); AID 435020;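 active = inhibition reaching about 45% at 4 µM in either replicate, limit read from the data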;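 note: plate controls were PMA/ionomycin stimulated DMSO wells for no effect and unstimulated DMSO wells for full effect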
* = called active by the depositor; u = inconclusive; x = no result shown.

SMILES | APP 5UTR inh | aSyn UTR inh | 697 NFkB inh | Jurkat NFkB inh | Lipid droplet | H9c2 TAG inh | Jurkat NFkB conf
Cc1cccc(-c2noc(-c3ccc(Cl)cc3[N+](=O)[O-])n2)c1 | -177.6 | -150.6 | -186.6 | -160.7 | 17.8 | 3.5 | -103.0
COC(=O)C1=C(CN2CCCc3ccccc32)NC(=O)NC1c1ccc(F)cc1 (stereo unspecified) | 35.4 | 79.2* | 0.9 | 54.4* | x | x | 78.8*
COc1cc2c(cc1O)CC[C@@H]1[C@@H]2CC[C@]2(C)[C@@H](O)CC[C@@H]12 | 92.9* | 75.3* | -43.2 | 61.2* | -4.6 | 30.6 | 53.5*
CC1(C(=O)NS(=O)(=O)c2ccc(Cl)s2)CCN1C(=O)c1ccccc1CCc1ccccc1 (stereo unspecified) | x | x | x | x | x | 15.3 | x
COc1ccccc1N=C(C)C1=C(O)CC(c2ccccc2)CC1=O (stereo unspecified) | 91.6* | 121.7* | 8.6 | 69.0* | u | 27.0 | 41.5
Cn1c(C(=O)Nc2ccc3c(c2)OCCO3)cc2sccc21 | -152.4 | -86.6 | -194.8 | -190.5 | x | x | -103.8
CCCCCCCOc1ccc(OC(=O)c2ccncc2)cc1 | 2.7 | 1.2 | -91.7 | 79.8* | -0.6 | x | 54.5*
COc1cccc(N2CCN(C(=O)c3ccc(CS(=O)c4ccc(Cl)cc4)o3)CC2)c1 (stereo unspecified) | x | 107.3* | 0.0 | 51.3* | -77.9 | x | 14.2
C=C(C)c1cccc(C(C)(C)NC(=O)N2CCCC(C(N)=O)C2)c1 (stereo unspecified) | 3.3 | 0.9 | -17.6 | -5.6 | -15.0 | -3.9 | x
COc1ccccc1C(=O)Nc1ccnn1C1CCN(Cc2ccc3nonc3c2)CC1 | x | 22.9 | -28.7 | 14.6 | 0.0 | x | x
COc1cc(NC(=O)c2ccc3c(c2)OCO3)ccc1NC(=O)C(C)C | -16.1 | -11.6 | -10.8 | -7.1 | x | 22.2 | x
O=C(Cn1nnc(-c2ccccc2F)n1)Nc1ccc(S(=O)(=O)NC2CCCC2)cc1 | 13.3 | 6.9 | 15.2 | -8.5 | x | x | x
COc1cc2ncnc(NCCCN3CCOCC3)c2cc1OC | x | 2.7 | 8.0 | 1.2 | 2.0 | 13.1 | x
COc1ccc(C)cc1NC(=O)CSc1ccc(-c2sc(C)nc2C)nn1 | x | 14.7 | -33.1 | 51.2* | 24.7 | x | 9.5
COc1cccc(NC(=O)C(=S)NC2CCCCC2)c1 | -156.1 | -85.4 | -164.3 | -219.8 | 16.1 | -0.6 | -91.0
CCCOc1ccc(/C=N/Nc2cc(N3CCOCC3)ncn2)c(O)c1 | x | 3.1 | -70.9 | 55.0* | -0.8 | x | 75.5*
COc1cccc(C(=O)Nc2ccc3c(C)cc(=O)oc3c2)c1 | x | -49.9 | -131.5 | -177.6 | 0.7 | 12.0 | -111.4
CC(=O)Nc1cccc(-c2ccnc3c2CC(C)(C(=O)Nc2ccc(C(C)C)cc2)O3)c1 (stereo unspecified) | x | x | x | x | x | -9.9 | x
CC(C)CN(C)C(=O)CC1C(=O)NCCN1C (stereo unspecified) | -5.5 | 26.3 | 12.7 | 6.2 | -3.1 | 10.0 | x
O=C(c1cc(-c2ccccc2)nc2ccccc12)N1CCc2ccccc2C1 | -15.7 | -1.1 | 5.1 | 8.4 | -17.2 | x | x
Cc1ccc(C(=O)Nc2ccc(C(=O)N/N=C/c3c[nH]c4ccccc34)cc2)cc1 | -0.4 | -45.0 | 21.8 | -2.0 | 10.7 | 14.8 | x
Cc1cc(Nc2ccccc2)nc(NCc2ccccc2)n1 | 2.4 | 0.0 | -42.9 | 35.9 | -28.3 | -15.9 | x
Nc1cccc(-c2cn3cc(C(F)(F)F)cc(Cl)c3n2)c1 | x | -99.9 | -133.8 | -194.3 | -0.5 | x | -45.7
Cc1ccc(NC(=O)c2ccsc2)cc1NS(C)(=O)=O | x | 2.3 | 18.0 | -10.0 | x | x | x
O=C(NCCc1ccccc1)c1ccc2c(c1)OCCO2 | x | 105.8* | 21.7 | 54.2* | 11.5 | 1.5 | 69.6*
CN(C)CCNC(=O)c1cccc2nc3cccc(F)c3nc12 | x | x | x | x | x | 91.5 | x
Cc1ccc(NC(=O)Nc2ccnc(-c3cccnc3)n2)cc1 | 82.7* | 109.6* | -13.7 | 62.4* | -13.9 | 24.6 | 46.8*
CN1CCN(C(=O)c2ccc(S(=O)(=O)N(C)c3ccccc3)cc2)CC1 | x | x | x | x | x | -6.7 | x
Cc1ccc2c(c1)Oc1ccc(NC(=O)CCl)cc1C(=O)N2 | 52.6* | -29.5 | 16.6 | 64.1* | 4.2 | 55.8* | 51.1*
Cc1cc2c(cc1C)C(c1ccccc1OC(C)C)CC(=O)N2 (stereo unspecified) | x | -12.2 | -76.3 | 52.3* | -5.1 | x | 35.5
